In ChEMBL document CHEMBL1148276, “Oral bioavailability of a new class of micro-opioid receptor agonists containing 3,6-bis[Dmt-NH(CH(2))(n)]-2(1H)-pyrazinone with central-mediated analgesia” (J Med Chem, 2004):

What was measured:
[1] = target: Delta-type opioid receptor (Rattus norvegicus, UniProt P33533); test: Compound was tested for binding affinity towards opioid receptor delta 1 by displacing [3H]DPDPE radioligand in rat brain P2 synaptosomes membranes.; assay type: cell membranes
Procedure, shortened: (§1)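 Competition binding at equilibrium (2.5 h, 22 °C) on rat brain P2 synaptosomal membranes, preincubated to strip endogenous opioids, washed with protease inhibitor, stored in 20% glycerol at -80 °C; [3H]DAMGO (μ) or [3H]DPDPE (δ); nonspecific binding with 2 μM unlabeled peptide; GF/C filtration; Ki by Cheng-Prusoff, duplicates, 5-8 doses, 3-5 preparations.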

Mu-type opioid receptor [2] = target: Mu-type opioid receptor (Rattus norvegicus, UniProt P33535); test: Compound was tested for binding affinity towards Opioid receptor mu 1 by displacing [3H]DAGO radioligand in rat brain P2 synaptosomes membranes.; assay type: cell membranes
Mus musculus [3] = test: Potency relative to morphine in tail flick test in mice, subcutaneously; assay type: functional
Procedure, shortened: (§2)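 Male Swiss-Webster mice (20-25 g); radiant-heat tail-flick, baseline 2-3 s, cutoff 8 s; dosing icv or sc in saline pH 7, po in water; readings from 10, 15 or 30 min respectively until return to baseline; AUC of latency vs time, 5-7 mice per point; relative potency from doses giving analgesia equivalent to morphine.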

Mus musculus [4] = organism: Mus musculus; test: Potency relative to morphine in hot plate test in mice, perorally; Vale ranges from 0.16-0.24; assay type: functional
[5] = target: Delta-type opioid receptor (Mus musculus, UniProt P32300); test: Compound was tested for opioid receptor delta 1 agonism or antagonism in mouse vas deferens; assay type: functional, tissue-based
Mus musculus [6] = test: Potency relative to morphine in hot plate test in mice, intracerebroventricularly; Vale ranges from 18-21; assay type: functional
Mus musculus [7] = test: Potency relative to morphine in tail flick test in mice, intracerebroventricularly; Vale ranges from 50-63; assay type: functional; procedure, shortened: as §2
Mus musculus [8] = test: Potency relative to morphine in hot plate test in mice, subcutaneously; assay type: functional
[9] = test system: Opioid receptors; mu & delta; test: Selectivity ratio of Ki of delta-opioid receptor to mu-opioid receptor; assay type: protein assay; procedure, shortened: as §1
Mu-type opioid receptor [10] = target: Mu-type opioid receptor (Cavia porcellus, UniProt P97266); test: Compound was tested for Opioid receptor mu 1 agonism in isolated tissues from guinea pig ileum; assay type: functional, tissue-based
Mus musculus [11] = organism: Mus musculus; test: Potency relative to morphine in tail flick test in mice, perorally; assay type: functional; procedure, shortened: as §2

Chain of Delta-type opioid receptor (Mus musculus, UniProt P32300) (P32300 whole entry): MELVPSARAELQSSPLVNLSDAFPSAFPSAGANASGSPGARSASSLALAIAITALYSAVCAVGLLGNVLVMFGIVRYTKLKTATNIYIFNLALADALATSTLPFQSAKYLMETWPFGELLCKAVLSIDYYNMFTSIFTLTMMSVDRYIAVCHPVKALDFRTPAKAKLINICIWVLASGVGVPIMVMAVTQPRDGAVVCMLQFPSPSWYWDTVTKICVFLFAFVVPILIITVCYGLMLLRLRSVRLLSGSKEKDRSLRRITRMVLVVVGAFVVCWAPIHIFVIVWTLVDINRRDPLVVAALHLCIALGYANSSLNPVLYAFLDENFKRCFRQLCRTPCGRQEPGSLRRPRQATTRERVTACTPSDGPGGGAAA
Chain of Mu-type opioid receptor (Cavia porcellus, UniProt P97266) (P97266 whole entry): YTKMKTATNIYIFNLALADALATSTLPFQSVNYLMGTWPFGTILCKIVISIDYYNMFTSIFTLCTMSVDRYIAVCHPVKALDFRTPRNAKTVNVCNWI
Chain of Mu-type opioid receptor (Rattus norvegicus, UniProt P33535) (P33535 whole entry): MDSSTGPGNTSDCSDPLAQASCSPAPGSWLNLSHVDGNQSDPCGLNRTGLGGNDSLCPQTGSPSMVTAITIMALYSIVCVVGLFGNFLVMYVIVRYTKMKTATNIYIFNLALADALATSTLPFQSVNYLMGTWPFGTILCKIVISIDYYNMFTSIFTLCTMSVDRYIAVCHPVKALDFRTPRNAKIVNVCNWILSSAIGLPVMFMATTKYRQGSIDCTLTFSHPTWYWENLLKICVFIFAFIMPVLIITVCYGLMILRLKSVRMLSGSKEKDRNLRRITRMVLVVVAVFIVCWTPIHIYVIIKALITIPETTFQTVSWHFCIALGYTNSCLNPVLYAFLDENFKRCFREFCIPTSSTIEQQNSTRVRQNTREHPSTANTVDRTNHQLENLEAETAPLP
Chain of Delta-type opioid receptor (Rattus norvegicus, UniProt P33533) (P33533 whole entry): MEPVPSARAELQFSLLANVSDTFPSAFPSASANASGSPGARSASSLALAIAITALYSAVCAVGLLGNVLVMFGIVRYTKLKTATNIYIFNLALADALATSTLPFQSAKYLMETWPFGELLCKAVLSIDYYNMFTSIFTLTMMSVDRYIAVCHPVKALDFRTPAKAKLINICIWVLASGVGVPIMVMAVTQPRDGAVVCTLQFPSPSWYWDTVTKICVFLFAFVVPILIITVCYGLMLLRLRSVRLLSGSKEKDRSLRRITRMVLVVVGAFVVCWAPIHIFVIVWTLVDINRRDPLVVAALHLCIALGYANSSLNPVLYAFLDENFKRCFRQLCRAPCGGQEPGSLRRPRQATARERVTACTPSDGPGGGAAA

Cc1cc(O)cc(C)c1CC(N)C(=O)NCCCc1nc(O)c(CCCNC(=O)C(N)Cc2c(C)cc(O)cc2C)nc1C.Cl.Cl (stereo not given)
Ki [1]: 13.2 nM
Ki (Mu-type opioid receptor [2]): 0.042 nM
Activity (Mus musculus [3]): 0.63
Activity (Mus musculus [4]): 0.24
IC50 [5]: > 1000 nM
Activity (Mus musculus [6]): 21
Activity (Mus musculus [7]): 63
Activity (Mus musculus [8]): 0.55
Ratio [9]: 307
IC50 (Mu-type opioid receptor [10]): 1.33 nM
Activity (Mus musculus [11]): 0.42

Cc1cc(O)cc(C)c1CC(N)C(=O)NCCCCc1nc(O)c(CCCCNC(=O)C(N)Cc2c(C)cc(O)cc2C)nc1C (stereo not given)
Ki [1]: 23.2 nM
Ki (Mu-type opioid receptor [2]): 0.114 nM
IC50 [5]: 41.5 nM
Ratio [9]: 204
IC50 (Mu-type opioid receptor [10]): 1.9 nM

Cc1cc(O)cc(C)c1CC(N)C(=O)NCCc1nc(O)c(CCNC(=O)C(N)Cc2c(C)cc(O)cc2C)nc1C (stereo not given)
Ki [1]: 7.26 nM
IC50 [5]: > 10000 nM
IC50 (Mu-type opioid receptor [10]): 12.9 nM

Cc1nc(CCCCNC(=O)C(N)Cc2ccc(O)cc2)c(O)nc1CCCCNC(=O)C(N)Cc1ccc(O)cc1 (stereo not given)
Ki [1]: 2190 nM
Ki (Mu-type opioid receptor [2]): 70.2 nM
Ratio [9]: 31

Cc1nc(CCCNC(=O)C(N)Cc2ccc(O)cc2)c(O)nc1CCCNC(=O)C(N)Cc1ccc(O)cc1 (stereo not given)
Ki [1]: 435 nM
Ki (Mu-type opioid receptor [2]): 25.7 nM
Ratio [9]: 17

Cc1nc(CCNC(=O)C(N)Cc2ccc(O)cc2)c(=O)[nH]c1CCNC(=O)C(N)Cc1ccc(O)cc1 (stereo not given)
Ki [1]: 2900 nM
Ki (Mu-type opioid receptor [2]): 309 nM
Ratio [9]: 9.4

Cc1nc(CNC(=O)C(N)Cc2ccc(O)cc2)c(=O)[nH]c1CNC(=O)C(N)Cc1ccc(O)cc1 (stereo not given)
Ki [1]: 1830 nM
Ratio [9]: 4

Cc1cc(O)cc(C)c1CC(N)C(=O)NCc1nc(O)c(CNC(=O)C(N)Cc2c(C)cc(O)cc2C)nc1C (stereo not given)
Ki [1]: 15.7 nM
Ki (Mu-type opioid receptor [2]): 1.16 nM
IC50 [5]: > 10000 nM
Ratio [9]: 13.5
IC50 (Mu-type opioid receptor [10]): 1690 nM
